This excerpt belongs to a sample that is enriched for hits.
Dynein transport – dynein cargo transport inhibition | AID 1381 | 3617.4 mouse cells, GR-EGFP nuclear translocation imaging; test concentration mostly 20 µM; stimulated with dexamethasone, 1 µM; stronger effect = lower value | z-score, hits read low | actives 0.47% (n = 220,000);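 active means plate z-score of nuclear minus cytoplasmic receptor signal below a set negative limit, without overly bright fluorescence or cell loss, cut at about -3.5 in these data, passing the limit was not always enough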;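 further: z-score of nuclear minus cytoplasmic ring GR-EGFP intensity difference per well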
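Buffer or medium: Induction medium lacking tetracycline, stripped serum | Also added: Dexamethasone agonist, 1.0 µM final, for 30 min | Timing: 48 h induction, 1 h compound, 30 min dex at 37 °C | Detection: Formaldehyde fixation, Hoechst nuclear stain, 10x automated fluorescence imaging | Measure: Nuclear versus cytoplasmic GR-EGFP signal, averaged per well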
T cruzi repl – blocks replication of Trypanosoma cruzi | actives 1.4% (n = 300,000) | inhibition, % (test concentration not listed) | T. cruzi beta-gal in NIH3T3, luminescence, 90 h | AID 1885;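 active means mean inhibition across valid replicates above about 55%, limit read from the data; inconclusive means mean below that limit but half or more replicates reach it; inactive means mean below it, under half of replicates reach it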;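 further: signal also drops with host cell toxicity which is not excluded here; higher percent means less beta-gal luminescence so fewer parasites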
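Incubation – ≥90 h infection period, 3 h prior cell attachment · System – NIH/3T3 fibroblasts plus reporter T. cruzi · Doses – compound pinned at 50 nL/well, DMSO · Read-out basis – percent inhibition of parasite-derived β-gal signal · Signal – luminescent β-galactosidase signal after 60 min lysis · Also added – 5000 T. cruzi trypomastigotes/well · Medium – Low-serum DMEM with 2% FBS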
UPR XBP1 act – adaptive UPR (XBP1) activation; CHO-XBP1 luciferase reporter, IRE1-XBP1 UPR activation, luminescence; percent of tunicamycin response, DMSO as zero; activation, % at 20 µM; actives 0.33% (n = 330,000); AID 463104;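 active means versus positive control, 20 µM dose yields 30% or more activation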
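Assay system: CHO-XBP1 luciferase reporter cells; Schedule: 6 h treatment, 37 °C; Detection: glow luminescence from Steady-Glo reagent; Benchmarks: high control tunicamycin 10 µg/mL final, low control DMSO vehicle only.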
UPR CHOP act – activators of apoptotic arm of unfolded protein response (CHOP) | activation, % at 10 µM | actives 0.34% (n = 330,000) | CHO-CHOP luciferase reporter, UPR activation, luminescence; percent of tunicamycin response over DMSO baseline;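 active means at 10 µM dose, activation of 40% or more, normalized to positive control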
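measured by = luciferase luminescence | assay system = CHO-CHOP cells, stable luciferase reporter of PERK-eIF2a-CHOP signalling | amount = 500 reporter cells seeded per well | timing = 6 h compound exposure at 37 °C after overnight seeding | controls = positive tunicamycin 10 µg/mL, negative DMSO alone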
L major viab – reduces viability of Leishmania major promastigotes | AID 1063 | resazurin fluorescence viability | actives 9% (n = 200,000) | inhibition, % at 10 µM; in the data active means inhibition above about 50%;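 further: promastigotes grown with compound for 44 hours at 28 °C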
CHOP inh – blocks CHOP induction under ER stress; CHO-K1 CHOP-promoter luciferase, tunicamycin-induced, 15-18 h; inhibition, % at 10 µM; actives 3.8% (n = 220,000); AID 2732;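 active means compounds that reduced the stress-induced luciferase reporter signal by more than about 70% of percent inhibition, limit read from the data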
Dynein inh conf – dynein cargo transport inhibition, confirmation. shares compounds with Dynein transport. calls only at 20 µM. actives 69% (n = 1,000). 3617.4 GR-EGFP nuclear translocation imaging, dexamethasone-induced;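 active means inhibition of receptor movement into the nucleus at or above a set limit in both runs, with normal cell brightness and cell count; inconclusive means limit reached in only one run, brightness and count normal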;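 further: dexamethasone at 1 µM final in well for 30 min; nuclear minus cytoplasmic GR-EGFP mean intensity difference in channel 2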
A number is an active result; i = inactive; ? = inconclusive; nt = no result shown; + = active, no number.

SMILES	Dynein transport	T cruzi repl	UPR XBP1 act	UPR CHOP act	L major viab	CHOP inh	Dynein inh conf
CSc1ccc(S(=O)(=O)NCc2ccccc2Cl)cc1	i	i	i	i	i	i	nt
S=C(NCc1ccccc1)N1CCN(C(=S)NCc2ccccc2)CC1	nt	nt	i	i	nt	nt	nt
OC(CNCc1ccccc1)COc1ccccc1 (stereo unspecified)	nt	i	i	i	nt	nt	nt
Clc1ccc(-c2csc3ncnc(Cl)c23)cc1	-4	i	i	i	i	i	+
CC1(C)COC(/C=C/c2cccc([N+](=O)[O-])c2)=N1	-4.5	i	i	i	98	i	+
Cc1cc(-c2cccs2)c2c(N)c(C(=O)c3ccc4c(c3)OCO4)sc2n1	i	i	i	i	i	i	?
Cc1cc(C)cc(N=Cc2[nH]c3ccc(Br)c(Cl)c3c2O)c1	i	i	nt	nt	i	103	+
CC(C)N(C(=O)COC(=O)c1ccccc1C(=O)c1ccc(Cl)c([N+](=O)[O-])c1)C(C)C	-3.6	i	i	i	i	i	i
CSCC[C@H](NC(=O)OC(C)(C)C)C(=O)N1CCC(C(=O)N[C@@H](C)C(=O)NCc2ccc(F)cc2)CC1	nt	i	i	i	nt	nt	nt
CCOC(=O)c1c(NC(=S)N2CCOCC2)sc2c1CCN(C(=O)OCC)C2	-4.7	i	i	i	nt	i	+
CCCN1C(=O)/C(=N\OCC(=O)NCC(F)(F)F)c2ccccc21	i	i	i	i	i	i	nt
CCOC(=O)C1=C(C)N(C)C(=O)NC1c1c(O)ccc2ccccc12 (stereo unspecified)	nt	i	i	i	nt	nt	nt
NS(=O)(=O)c1ccc(NC(=O)CSc2n[nH]c(=O)n2C2CC2)cc1	nt	nt	i	i	nt	nt	nt
O=C(NC1CCCCC1)C(c1ccncc1)N(Cc1ccc2c(c1)OCO2)C(=O)c1cnsn1 (stereo unspecified)	i	i	i	i	i	i	nt
CCC(=O)OCCNc1cc(Sc2nc3ccccc3[nH]2)c2nonc2c1[N+](=O)[O-]	-4.9	nt	nt	nt	i	109	i
CCCCCCC(=O)N(O)C1CC(=O)N(c2ccc(Cl)cc2)C1=O (stereo unspecified)	-5.1	i	i	i	nt	i	+
COc1ccc(CN(CCC(c2ccc(F)cc2)C2CCOC(C)(C)C2)C(=O)c2ccco2)cc1 (stereo unspecified)	i	i	i	i	i	i	nt
O=C(CCn1cccn1)Nc1ccc2c(c1)OCCO2	nt	i	i	i	nt	nt	nt
O=C(CSc1n[nH]c(-c2cc(Cl)ccc2Cl)n1)NCCN1C(=O)CSC1=O	i	i	i	i	i	i	nt
CCCC(=O)OCCNc1cc(SCc2ccco2)c2nonc2c1[N+](=O)[O-]	-3.9	i	i	i	i	i	+
O=c1[nH]c2ccccc2c2oc(CCl)nc12	-4.1	i	i	i	nt	i	?
Cc1c(CN2CCC(CO)(CC3CCCCO3)CC2)cnn1C (stereo unspecified)	i	i	i	i	i	i	nt
COc1ccc(Cl)cc1NS(=O)(=O)c1cccc(C(=O)NC2CC2)c1	nt	nt	i	i	nt	nt	nt
CCOC(=O)C1=C(SCC)c2cc3c(n2C1=O)CCCC3	-3.6	nt	i	i	i	i	+
COc1cc(CN2CCC(CO)(Cc3cccc(C(F)(F)F)c3)CC2)ccc1F	i	i	i	i	nt	i	nt
SMILES	Dynein transport	T cruzi repl	UPR XBP1 act	UPR CHOP act	L major viab	CHOP inh	Dynein inh conf
CC1CC(C)(C)Nc2ccc(N=O)cc21 (stereo unspecified)	-4	98	nt	nt	100	96	+
COc1ccc(-c2csc3ncnc(Cl)c23)cc1	-4.1	i	i	i	i	i	i
Cc1ccc(S(=O)(=O)N2CCCC2)cc1C(=O)NCCN1CCOCC1	nt	i	i	i	nt	nt	nt
CCCSc1cc(NCCOC(=O)CCC)c([N+](=O)[O-])c2nonc12	-4.9	i	i	i	i	i	+
Cc1cc(C)cc(OC(=O)CS(=O)c2ccc(C(F)(F)F)cc2[N+](=O)[O-])c1 (stereo unspecified)	-3.7	i	i	i	i	i	+
Cc1ccc(S(=O)(=O)/N=c2\ccc(Cl)cn2C(F)F)cc1	-3.8	i	i	i	i	i	i
CC/C(=N/N=C(/CC)c1ccc(O)cc1)c1ccc(O)cc1	nt	i	i	i	nt	nt	nt
COc1ccc(C(=O)Nc2sc(C)c(-c3ccccc3)c2C#N)cc1OC	i	i	i	i	i	i	nt
CCOC(=O)c1c(NC(=S)N2CCCCC2)sc2c1CCN(C(=O)OCC)C2	-3.6	i	i	i	nt	i	+
CC(=O)OCCCNc1cc(SCc2ccco2)c2nonc2c1[N+](=O)[O-]	-5.5	i	i	i	51	i	+
COc1ccc(C(=O)c2sc3nc(C)cc(-c4cccs4)c3c2N)cc1OC	i	i	nt	nt	i	i	i
CC1=C(C(=O)OCCCBr)C(c2ccc3c(c2)OCO3)NC(=O)N1 (stereo unspecified)	nt	i	i	i	nt	nt	nt
COc1ccc(C(=O)c2sc3nc(C)cc(-c4cccs4)c3c2N)cc1	i	i	nt	nt	73	i	?
Cc1ccc2nc(-c3ccccc3)c(CN3CCOCC3)n2c1	i	i	i	i	i	i	nt
Cc1ccc(-c2nn(-c3ccccc3)cc2CO)o1	-3.7	i	i	i	i	i	i
CSc1ccc(C(=S)N2CCCCCC2)cc1	nt	i	i	i	nt	nt	nt
O=C(CSc1ncccn1)NC1CCS(=O)(=O)C1 (stereo unspecified)	nt	i	i	i	nt	nt	nt
COc1ccc(CN=Cc2[nH]c3ccc(Br)c(Cl)c3c2O)cc1	-5	55	i	i	99	i	+
Cc1cccc(CS(=O)(=O)c2nnc([C@H](Cc3ccccc3)NC(=O)OC(C)(C)C)o2)c1	-4.9	i	i	i	i	115	i
Nc1c(C(=O)c2ccccc2)sc2nsc(SCCN3CCCC3)c12	i	55	i	i	nt	i	i
COc1ccc(C(=O)Cn2c(C)nc([N+](=O)[O-])c2Br)cc1	-5.8	i	i	i	nt	i	+
O/N=C/c1cc(Br)ccc1OCc1cccc(F)c1	i	i	i	i	i	i	nt
Nc1c(C(=O)c2ccc(Cl)cc2)sc2nsc(SCCN3CCOCC3)c12	i	i	i	i	nt	i	i
COc1ccccc1/C=C/C(=O)/C=C/c1ccccc1O	-4.2	nt	nt	nt	nt	101	+
O=C(Cn1sc2ccccc2c1=O)NC12CC3CC(CC(C3)C1)C2	-5.1	nt	i	i	100	90	i
C=CCc1c(C)nc(C)nc1N/N=C/c1ccc(F)cc1	i	i	i	i	i	i	nt
CCc1ccc(C2=NN(C(C)=O)C(c3ccco3)C2)cc1 (stereo unspecified)	i	i	i	i	i	i	nt
CC(/C=C1\SC(=S)N(CCC(=O)Nc2nc(C)cs2)C1=O)=C\c1ccccc1	i	i	i	i	nt	i	nt
